{"source": "paper PMC4641816", "about": "(Journal of biomolecular screening, 2014)", "key": {"[1]": {"molecular_target": "recombinant CTSL1 (Fasciola hepatica, UniProt Q7JNQ9)", "experiment": "Cathepsin L1", "assay_type": "biochemical"}, "[2]": {"molecular_target": "PfM18AAP extracts (soluble freeze-thaw extracts of parasites) (Plasmodium falciparum, UniProt Q8I2J3)", "experiment": "Malaria cell lysate assay", "assay_type": "biochemical", "conditions": "at ≤5μM", "method_in_brief": "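Human erythrocytes infected in vitro were washed in PBS and parasites released with saponin. Three freeze-thaw cycles followed and supernatant extracts were kept. Extracts were incubated with test compound plus CoCl2 and aminoacyl-NHMec substrate (given as both H-Glu- and H-Asp-NHMec). Decreased fluorescence from substrate cleavage was taken as inhibition. Vehicle and background controls were included.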"}, "[3]": {"system": "P. falciparum infected red blood cells", "experiment": "Parasite growth assay", "assay_type": "cell-based, Plasmodium falciparum", "conditions": "10 μM test concentration", "method_in_brief": "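Asexual erythrocytic-stage P. falciparum in infected RBCs was incubated with test compound at 10 µM in hypoxanthine-free medium, then 3H-hypoxanthine was added. 3H incorporation was measured after 48 h; reduced incorporation was scored as inhibition. Each plate held vehicle and uninfected-RBC background controls (DMSO ≤1%).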"}, "[4]": {"molecular_target": "T1, purified recombinant PfM18AAP (Plasmodium falciparum, UniProt Q8I2J3)", "T1 sequence (Q8I2J3 1-570)": "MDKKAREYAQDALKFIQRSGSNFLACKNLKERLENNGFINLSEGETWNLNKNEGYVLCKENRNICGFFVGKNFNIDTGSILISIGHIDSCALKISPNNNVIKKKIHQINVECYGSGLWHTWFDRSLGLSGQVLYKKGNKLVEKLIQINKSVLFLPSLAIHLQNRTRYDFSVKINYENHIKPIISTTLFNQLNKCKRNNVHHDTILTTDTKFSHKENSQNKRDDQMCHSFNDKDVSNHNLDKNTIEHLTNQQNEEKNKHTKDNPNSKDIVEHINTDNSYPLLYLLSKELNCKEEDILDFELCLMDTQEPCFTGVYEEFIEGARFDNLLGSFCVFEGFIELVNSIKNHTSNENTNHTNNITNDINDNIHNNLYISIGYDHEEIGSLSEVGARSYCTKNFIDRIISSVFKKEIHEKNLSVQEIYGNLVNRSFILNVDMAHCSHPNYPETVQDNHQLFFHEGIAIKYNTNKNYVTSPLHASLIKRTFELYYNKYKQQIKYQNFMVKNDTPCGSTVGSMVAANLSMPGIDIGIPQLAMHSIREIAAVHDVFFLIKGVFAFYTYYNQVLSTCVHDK", "experiment": "Ki determination and mode of inhibition", "assay_type": "biochemical", "conditions": "for mode of inhibition of PfM18AAP: comparison of fits, Lineweaver-Burk plots"}, "[5]": {"conditions": "previous primary screens at SRIMSC; ref PubChem AIDs 1859, 1931, 651959; cited from earlier work"}, "[6]": {"system": "mammalian cytotoxicity", "conditions": "previous primary screens, where tested; ref PubChem AIDs 1486, 1825; cited from earlier work"}, "[7]": {"system": "bacterial viability", "conditions": "previous primary screens, where tested; ref PubChem AIDs 449731, 651606; cited from earlier work"}, "[8]": {"system": "serotonin receptor", "conditions": "previous primary screens; ref PubChem AIDs 612 and 504916; cited from earlier work"}, "[9]": {"system": "PfM18AAP", "conditions": "cited from earlier work"}}, "note": "Where two headings read alike, the source gives them in different places."}
{"smiles": "CN1CCc2cccc3c2[C@@H]1Cc1ccc(O)c(O)c1-3.Cl.O", "note": "[CID 6852389, (S)-(+)-Apomorphine hydrochloride hydrate]", "values": [{"measurement": "IC50", "setting": "[1]; read-out: IC50 in CTSL1 titration experiments, 10 point titration, triplicate", "result": "> 59600", "unit": "nM"}, {"measurement": "efficacy in P. falciparum lysate assay", "setting": "[2]", "result": 84, "unit": "%"}, {"measurement": "inhibition in 3H hypoxanthine incorporation assay", "setting": "[3]", "result": 87, "unit": "%"}, {"measurement": "mode of inhibition of PfM18AAP", "setting": "[4]", "result": "non-competitive"}, {"measurement": "Ki", "setting": "[4]; read-out: Ki (non-linear regression), powder samples, substrate Glu-NHMec", "result": "3390 ± 360", "unit": "nM"}, {"measurement": "activity in similarly formatted enzymatic inhibition assays", "setting": "[5]", "result": "devoid of activity"}, {"measurement": "activity in mammalian cytotoxicity screens", "setting": "[6]", "result": "inactive"}, {"measurement": "activity in bacterial viability screens", "setting": "[7]", "result": "inactive"}, {"measurement": "activity in cell-based screens at SRIMSC (serotonin receptor screens)", "setting": "[8]", "result": "inactive in all cell-based screens tested at the SRIMSC, except for two serotonin receptor screens"}]}
{"smiles": "Oc1ccc(CCNc2c3ccccc3nc3ccccc23)cc1O", "note": "[CID 23724194, 4-[2-(acridin-9-ylamino)ethyl]benzene-1,2-diol]", "values": [{"measurement": "IC50", "setting": "[1]", "result": "> 59600", "unit": "nM"}, {"measurement": "Ki", "setting": "[4]", "result": "1350 ± 150", "unit": "nM"}, {"measurement": "mode of inhibition of PfM18AAP", "setting": "[4]", "result": "non-competitive"}, {"measurement": "activity in similarly formatted enzymatic inhibition assays", "setting": "[5]", "result": "devoid of activity"}, {"measurement": "activity in mammalian cytotoxicity screens", "setting": "[6]", "result": "inactive"}, {"measurement": "activity in bacterial viability screens", "setting": "[7]", "result": "inactive"}, {"measurement": "activity in cell-based screens at SRIMSC (serotonin receptor screens)", "setting": "[8]", "result": "inactive in all cell-based screens tested at the SRIMSC, except for two serotonin receptor screens"}]}
{"smiles": "C[C@H](NC(=O)[C@H](Cc1ccccc1)NC(=O)OCc1ccccc1)C(=O)C=[N+]=[N-]", "note": "[Z-Phe-Ala diazomethylketone, Z-Phe-Ala-diazomethylketone, reference compound]", "values": [{"measurement": "IC50", "setting": "[1]; read-out: IC50 of positive control in CTSL1 HTS assay, average, N=22 plates", "result": 15.4, "unit": "nM"}]}
{"smiles": "[Cl-].[Cl-].[Zn+2]", "note": "[Zn(II), ZnCl2, reference compound]", "values": [{"measurement": "concentration at which PfM18AAP is inhibited", "setting": "[9]", "result": "> 1", "unit": "mM"}]}
{"smiles": "[Cl-].[Cl-].[Co+2]", "note": "[cobalt]", "values": [{"measurement": "effect of metal ion on PfM18AAP activity", "setting": "[9]", "result": "enhanced"}]}
{"smiles": "[Mn+2]", "note": "[manganese]", "values": [{"measurement": "effect of metal ion on PfM18AAP activity", "setting": "[9]", "result": "enhanced"}]}
